Measured values pooled from the literature.
Target: Tyrosine-protein kinase Fgr (FGR, Homo sapiens, UniProt P09769)

Compound | effect on | action | technique | tested at | quantity | value
CCN(CC)CCNC(=O)c1c(C)[nH]c(/C=C2\C(=O)Nc3ccc(F)cc32)c1C | enzyme activity | inhibitor | – | 10 µM | inhibition | 97%
COc1cc(Cl)c(C(=O)N[C@@H](CN[C@H]2CC[C@@H](N)CC2)Cc2ccc(C#N)cc2)cc1-c1ccc(CN[C@H](C)c2ccc(C)cc2)o1 | enzyme activity | inhibitor | – | 1 µM | remaining activity | 87%
CN(c1ccnc(CNc2nc(Nc3ccc4c(c3)CC(=O)N4)ncc2C(F)(F)F)n1)S(C)(=O)=O | cell-free assay | – | competition with immobilised ligand | 1 µM | remaining binding | 58%
CCN(CC)c1ccc(C2=NNC(=O)CC2C)cc1[N+](=O)[O-] (stereo not shown) | enzyme activity | inhibitor | – | 10 µM | remaining activity | 85%
O=C1Nc2ccc(Cl)cc2C1=Cc1cc(Cl)c(O)c(Cl)c1 | cell-free assay | – | – | 0.5 µM | remaining signal | 84.8%
CN(c1nccc(-c2cnn3ncccc23)n1)C1CC1 | cell-free assay | – | – | 1 µM | remaining signal | 100%
Cc1ccc(NC(=O)c2ccc(CN3CCN(C)CC3)cc2)cc1Nc1nc(-c2cccnc2)cs1 | cell-free assay | – | – | 0.5 µM | remaining signal | 43.6%
CN1CCC2(CC1)NC(=O)c1c(c3ccc(Cl)c(Cl)c3n1C)C2C#N (racemic) | thermal stability | – | DSF | 10 µM | ΔTm | 0.1 °C
FC(F)(F)c1ccc2c(c1)nc(-c1cccnc1)n2C1CC1 | cell-free assay | – | competition with immobilised ligand | 1 µM | remaining binding | 100%
COc1cc2ncnc(Nc3ccc(Oc4ccccc4)c(C)c3C)c2cc1OC | enzyme activity | inhibitor | – | 1 µM | inhibition | 93%
CC1(C)NC(=O)c2[nH]c3c(Cl)c(Cl)ccc3c2C1C#N (stereo not shown) | thermal stability | – | DSF | 10 µM | ΔTm | 0.2 °C
COc1cc(-c2cn(C3CCc4c(F)cccc4N(CC(F)(F)F)C3=O)nn2)ccc1-n1cnc(C)c1 (stereo not shown) | cell-free assay | – | competition with immobilised ligand | 1 µM | remaining binding | 100%
Cn1c2c(c3ccc(Cl)c(Cl)c31)C(C#N)C1(CCOCC1)NC2=O (stereo not shown) | thermal stability | – | DSF | 10 µM | ΔTm | 0 °C
O=C(Nc1cnn(-c2csc(C(=O)NC3COC3)c2)c1)Nc1c(F)cccc1Cl | enzyme activity | inhibitor | – | 5 µM | remaining activity | 95.5%
Cc1cnc(NC2CCOCC2)nc1-n1cnc(C(=O)NC(CN)c2cc(F)cc(Cl)c2)c1 (stereo not shown) | enzyme activity | inhibitor | radiometric | 1 µM | remaining activity | 97%
O=C(Nc1cccnn1)N1CCC(=Cc2cccc(Oc3ccc(C(F)(F)F)cn3)c2)CC1 | cell-free assay | – | competition with immobilised ligand | 1 µM | remaining binding | 63%
Cn1c2c(c3ccc(Cl)c(Cl)c31)C(C#N)C1(CCNCC1)NC2=O (racemic) | thermal stability | – | DSF | 10 µM | ΔTm | 0.1 °C
CC(C)(C)c1nc2c(s1)c1nc(N)ncc1c1ccc(NS(=O)(=O)c3c(F)cccc3F)c(F)c12 | enzyme activity | inhibitor | radiometric | 1 µM | remaining activity | 91%
O=S(=O)(NC1CCC(c2cc(F)ccc2F)(S(=O)(=O)c2ccc(Cl)cc2)CC1)C(F)(F)F (stereo not shown) | cell-free assay | – | competition with immobilised ligand | 1 µM | remaining binding | 99%
